Source: PMC5084670 (Cancer Science, 2016)

Columns and labels:
[1] = Pharmacokinetics of sonidegib in plasma; type: in vivo, human; details: for Exposure accumulation as the AUC ratio / AUC accumulation: cycle 1 day 15; for AUC(0-t) / Tmax / Cmax: human, plasma, oral; for Tmax: T max; for Cmax: C max
[2] = test system: GLI1; experiment: GLI1 expression in normal skin samples by RT-PCR; type: in vivo, human
Outline: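 Adult Asian patients with advanced solid tumors took oral test compound once daily in 28-day cycles after a 7-day single-dose run-in. Normal skin was sampled before treatment, at the end of cycle 1, and within 14 days after the last dose. RNA was extracted and analysed by RT-PCR to estimate GLI1 expression as a marker of Hh pathway activation.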

[3] = test system: advanced solid tumors; experiment: Tumor response by RECIST version 1.0; type: in vivo, human
Outline: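 Daily oral test compound was given in 28-day cycles to adults with advanced solid tumors who had measurable or evaluable disease. Investigators judged tumor response from CT or MRI scans according to RECIST version 1.0.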

[4] = cited from earlier work
[5] = test system: murine model of MB with deletion of PTCH1; details: cited from earlier work

With Cc1c(C(=O)Nc2ccc(N3C[C@@H](C)O[C@@H](C)C3)nc2)cccc1-c1ccc(OC(F)(F)F)cc1 [Sonidegib] the Steady state ([1]; both groups) was “not achieved within cycle 1”, the “Plasma concentration at 168 h after a single dose” value ([1]; both groups at every dose) was “detected” and the “Exposure accumulation as the AUC ratio” value ([1]; group 1, 400 mg) was 4.9 fold. The “Accumulation in trough levels” value ([1]; group 1, 400 mg, cycle 2 day 1 vs 24-h post-dose concentration in run-in) was 12.4 fold, the “Accumulation in trough levels” value ([1]; group 1, 400 mg, cycle 2 day 22 vs 24-h post-dose concentration in run-in) was 19.6 fold and the “Exposure accumulation as the AUC ratio” value ([1]; group 1, 600 mg) was 4.6 fold. For the same compound, the “Accumulation in trough levels” value ([1]; group 1, 600 mg, cycle 2 day 1 vs 24-h post-dose concentration in run-in) was 14.3 fold, the “Accumulation in trough levels” value ([1]; group 1, 600 mg, cycle 2 day 22 vs 24-h post-dose concentration in run-in) was 19.9 fold and the AUC accumulation ([1]; group 2, 400 mg) was “approximately 4.3 fold”. The Trough accumulation ([1]; group 2, 400 mg, cycle 2 day 1) was 13.9 fold, the Trough accumulation ([1]; group 2, 400 mg, cycle 2 day 22) was 16.3 fold and the AUC accumulation ([1]; group 2, 600 mg) was ~4.2 fold. The Trough accumulation ([1]; group 2, 600 mg, cycle 2 day 1) was 12.3 fold, the Trough accumulation ([1]; group 2, 600 mg, cycle 2 day 22) was 13.8 fold and the AUC accumulation ([1]; group 2, 800 mg) was ~6.0 fold. For the same compound, the AUC(0-t) ([1]; 400 mg q.d., AUClast, cycle 1, day 15 (last sampling 24 h), group 2, 400 mg q.d., n = 9, geometric mean (% CV)) was 12300 ng·h/mL, the AUC(0-t) ([1]; 400 mg, AUC0–24, pharmacokinetic run-in (single dose), group 1, 400 mg, n = 12, geometric mean (% CV)) was 2010 ng·h/mL and the AUC(0-t) ([1]; 400 mg, AUC0–24, pharmacokinetic run-in (single dose), group 2, 400 mg, n = 12, geometric mean (% CV)) was 2890 ng·h/mL. The Tmax ([1]; 400 mg, cycle 1, day 15, group 1, 400 mg q.d., n = 12, median) was 2 h, the Tmax ([1]; 400 mg, pharmacokinetic run-in (single dose), group 1, 400 mg, n = 12, median) was 3 h and the Tmax ([1]; 400 mg, pharmacokinetic run-in (single dose), group 2, 400 mg, n = 12, median) was 3 h. The AUC(0-t) ([1]; 600 mg, AUC0–24, pharmacokinetic run-in (single dose), group 1, 600 mg, n = 9, geometric mean (% CV)) was 3330 ng·h/mL, the AUC(0-t) ([1]; 600 mg, AUC0–24, pharmacokinetic run-in (single dose), group 2, 600 mg, n = 8, geometric mean (% CV)) was 3420 ng·h/mL and the Cmax ([1]; 600 mg, cycle 1, day 15, group 1, 600 mg q.d., n = 8, geometric mean (% CV)) was 1010 ng/mL. For the same compound, the Tmax ([1]; 600 mg, cycle 1, day 15, group 1, 600 mg q.d., n = 8, median) was 2 h, the Tmax ([1]; 600 mg, cycle 1, day 15, group 2, 600 mg q.d., n = 5, median) was 4 h and the Tmax ([1]; 600 mg, pharmacokinetic run-in (single dose), group 1, 600 mg, n = 9, median) was 2 h. For the same compound, the Tmax ([1]; 600 mg, pharmacokinetic run-in (single dose), group 2, 600 mg, n = 8, median) was 3 h, the AUC(0-t) ([1]; 800 mg, AUC0–24, pharmacokinetic run-in (single dose), group 2, 800 mg, n = 4, geometric mean (% CV)) was 3650 ng·h/mL and the Cmax ([1]; 800 mg, cycle 1, day 15, group 2, 800 mg q.d., n = 2, geometric mean (% CV)) was 1230 ng/mL. The Tmax ([1]; 800 mg, pharmacokinetic run-in (single dose), group 2, 800 mg, n = 4, median) was 2 h, the Tmax ([1]; after a single dose in run-in period and repeated dosing in cycle 1 day 15, both groups) was 2 to 4 h and the “Inhibition in GLI1 (normal skin, end of cycle 1 vs before treatment)” value ([2]; group 1, 400 mg, four patients) was 32–88%. For the same compound, the “Inhibition in GLI1 (normal skin, end of cycle 1 vs before treatment)” value ([2]; group 1, 600 mg, nine patients) was 73–96%, the “Inhibition in GLI1 (normal skin, end of cycle 1 vs before treatment)” value ([2]; group 2, 400 mg, six patients) was 6.8–95% and the “Inhibition in GLI1 (normal skin, end of cycle 1 vs before treatment)” value ([2]; group 2, 600 mg, two patients) was 53–83%. For the same compound, the “GLI1 expression in normal skin samples” value ([2]; paired samples from 22 patients, all except one patient) was “decreased GLI1 expression”, the “Stable disease (SD), number of patients” value ([3]; group 1, 400 mg) was 4 patients and the “Stable disease (SD), number of patients” value ([3]; group 1, 600 mg) was 1 patients. The “Progressive disease, patients” value ([3]; group 1, 15 patients) was 71%, the “Stable disease (SD), patients” value ([3]; group 1, five patients) was 24% and the “Complete response or partial response” value ([3]; group 1 and group 2) was “Neither complete response nor partial response was observed”. For the same compound, the “Stable disease (SD), number of patients” value ([3]; group 2, 600 mg) was “three”, the “Best overall response SD, patients” value ([3]; group 2, 10 patients) was 42% and the “Progressive disease, patients” value ([3]; group 2, nine patients) was 38%. For the same compound, the “Commonly reported AE: alopecia” value [4] was 63%, the “Commonly reported AE: asthenia” value [4] was 36% and the “Commonly reported AE: dysgeusia” value [4] was 70%. For the same compound, the “Commonly reported AE: weight loss” value [4] was 46% and the Antitumor activity [5] was “antitumor activity”.
